From ChEMBL document CHEMBL1165913, “Repairing faulty genes by aminoglycosides: development of new derivatives of geneticin (G418) with enhanced suppression of diseases-causing nonsense mutations” (Bioorg Med Chem, 2010)
Values after ≈ are worked out from the molar mass of the structure shown. Active and inactive are the calls of the source. No cut-off for these calls is given here.

What was measured:
Ribosome [1] = experiment: Induction of ribosome to readthrough in-frame UGA codon associated with renilla/firefly dystrophin R3381X nonsense mutant gene transfected in rabbit reticulocyte assessed as reduction in overall translation at 5 to 20 uM […] dual-luciferase reporter gene assay; assay type: subcellular; details: Oryctolagus cuniculus
[2] = (§1) Cytotoxicity against HEK293 cells after 48 hrs by XTT assay; assay type: cell-based; details: human, HEK293 cells; read-out: LC50
Summary of the method: (§2)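 HEK-293 cells seeded overnight at 5000 cells/well in DMEM with 10% FBS, 1% pen/strep and 1% glutamine. Medium then replaced with antibiotic-free medium, aminoglycoside added at a range of concentrations, and cells incubated 48 h. Read-out by O.D. on a plate reader. Viability is the ratio of living cells treated vs untreated. LC50 fitted from concentration–response curves of at least two independent experiments. Concentrations are given as free amine.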

[3] = Inhibition of ribosomal activity in Spodoptera frugiperda Sf21 cells assessed as inhibition of translation after 60 mins by fluorescence assay; assay type: subcellular, Ribosome
[4] = Ratio of gentamicin to compound antitranslational activity against prokaryotic ribosome-mediated translation; assay type: subcellular
Escherichia coli = experiment: Antibacterial activity against Escherichia coli R477-100 by double-microdilution method; assay type: functional
Summary of the method: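 MIC by two-fold broth microdilution following NCCLS guidance; tested compound started at 384 µg/mL. Each run done in triplicate, with consistent results across three separate experiments.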

Bacterial 70S ribosome = experiment: Inhibition of ribosomal activity in Escherichia coli strain B assessed as inhibition of translation after 60 mins by coupled transcription/translation assay; assay type: subcellular
Summary of the method: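 E. coli S30 extract for circular DNA, with pBESTluc plasmid as template. Reactions containing varying aminoglycoside concentrations incubated at 37 °C for 60 min, chilled on ice 5 min, then diluted in tris-phosphate buffer (25 mM, pH 7.8) with DTT, chelator, glycerol, Triton X-100 and BSA. Luciferase luminescence read immediately after reagent addition. IC50 fitted from at least two independent experiments.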

Ribosome [5] = experiment: Induction of ribosome to readthrough in-frame UGA codon of renilla/firefly CFTR W1282X nonsense mutant gene transfected in rabbit reticulocyte assessed as reduction in overall translation at 5 to 20 uM […] dual-luciferase reporter gene assay; assay type: subcellular; details: Oryctolagus cuniculus
Ribosome [6] = experiment: Induction of ribosome to readthrough in-frame UGA codon of renilla/firefly CFTR G542X nonsense mutant gene transfected in rabbit reticulocyte assessed as reduction in overall translation at 5 to 20 uM […] dual-luciferase reporter gene assay; assay type: subcellular; details: Oryctolagus cuniculus
[7] = Ratio of paromomycin to compound antitranslational activity against prokaryotic ribosome-mediated translation; assay type: subcellular
Ribosome [8] = experiment: Induction of ribosome to readthrough in-frame UAG codon of renilla/firefly IDUA Q70X nonsense mutant gene transfected in rabbit reticulocyte assessed as reduction in overall translation at 5 to 20 uM […] dual-luciferase reporter gene assay; assay type: subcellular; details: Oryctolagus cuniculus
Ribosome [9] = experiment: Induction of ribosome to readthrough in-frame UGA codon of renilla/firefly PCDH15 R3X nonsense mutant gene transfected in rabbit reticulocyte assessed as reduction in overall translation at 5 to 20 uM […] dual-luciferase reporter gene assay; assay type: subcellular; details: Oryctolagus cuniculus
Bacillus subtilis = experiment: Antibacterial activity against Bacillus subtilis ATCC 6633 by double-microdilution method; assay type: functional
Summary of the method: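 MIC determined by double-microdilution per NCCLS against Gram-positive B. subtilis ATCC-6633, starting at 384 µg/mL of compound. Run in triplicate (footnote says duplicates); analogous results in three separate experiments.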

Ribosome [10] = experiment: Induction of ribosome to readthrough in-frame UGA codon of renilla/firefly PCDH15 R245X nonsense mutant gene transfected in rabbit reticulocyte assessed as reduction in overall translation at 5 to 20 uM […] dual-luciferase reporter gene assay; assay type: subcellular; details: Oryctolagus cuniculus
Ribosome [11] = experiment: Induction of ribosome to readthrough in-frame renilla/firefly TGA codon transfected in rabbit reticulocyte at 200 to 600 uM after 16 hrs dual-luciferase reporter gene assay; assay type: subcellular; details: Oryctolagus cuniculus
Ribosome [12] = experiment: Induction of ribosome to readthrough in-frame renilla/firefly TGA codon transfected in rabbit reticulocyte at 5 to 20 uM after 16 hrs dual-luciferase reporter gene assay; assay type: subcellular; details: Oryctolagus cuniculus
HEK293 [13] = experiment: as §1; assay type: cell-based; details: human, hek293, 48 h; read-out: LC50 (the source's name); summary of the method: as §2
[14] = Cytotoxicity against HDF after 72 hrs by XTT assay; assay type: cell-based; details: human
Summary of the method: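 Primary human dermal fibroblasts isolated from adult skin. Handled as in the HEK-293 protocol (overnight seeding, antibiotic-free medium, range of aminoglycoside concentrations), but exposed for 72 h. Viability is the ratio of treated to untreated living cells by O.D. LC50 fitted from concentration–response curves of at least two independent experiments.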

Ribosome [15] = experiment: Induction of ribosome to readthrough in-frame UGA codon of renilla/firefly CFTR W1282X nonsense mutant gene transfected in HEK293 cells assessed as reduction in overall translation at 1 to 2 mM after 6 hrs dual-luciferase reporter gene assay; assay type: subcellular; details: Homo sapiens
Ribosome [16] = experiment: Induction of ribosome to readthrough in-frame UGA codon of renilla/firefly PCDH15 R3X nonsense mutant gene transfected in HEK293 cells assessed as reduction in overall translation at 1 to 2 mM after 6 hrs dual-luciferase reporter gene assay; assay type: subcellular; details: Homo sapiens
Ribosome [17] = experiment: Induction of ribosome to readthrough in-frame UAG codon of renilla/firefly IDUA Q70X nonsense mutant gene transfected in HEK293 cells assessed as reduction in overall translation at 1 to 2 mM after 6 hrs dual-luciferase reporter gene assay; assay type: subcellular; details: Homo sapiens
HEK293 [18] = experiment: Ratio of compound LC50 to gentamicin LC50 for HEK293 cells; assay type: ADME, cell-based; details: human
Summary of the method: (§3)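 HEK-293 cells seeded 5000/well overnight in DMEM with 10% FBS, 1% pen/strep, 1% glutamine; medium replaced without antibiotics, aminoglycosides added at varying concentrations for 48 h; OD read on plate reader. Viability as living cells treated versus untreated; LC50 from concentration–response fits of at least two independent experiments; ratios relative to reference drug LC50.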

[19] = Ratio of compound LC50 to geneticin LC50 for HEK293 cells; assay type: ADME, cell-based; details: human; summary of the method: as §3
HEK293 [20] = experiment: Ratio of geneticin to compound activity for induction of ribosome to readthrough in-frame UGA codon of renilla/firefly CFTR W1282X nonsense mutant gene transfected in HEK293 cells at 0.1 to 0.7 mM after 6 hrs dual-luciferase reporter gene assay; assay type: subcellular; details: Homo sapiens

Compound	inhibition (Ribosome [1])	CC50 at 48 h [2]	IC50 [3]	MIC (Escherichia coli)	IC50 (Bacterial 70S ribosome)	inhibition (Ribosome [5])	inhibition (Ribosome [6])	inhibition (Ribosome [8])	inhibition (Ribosome [9])	MIC (Bacillus subtilis)	inhibition (Ribosome [10])	Activity (Ribosome [12])	further results
NC[C@H]1O[C@@H](O[C@@H]2[C@@H](O)[C@H](N)C[C@H](N)[C@H]2O[C@H]2O[C@H](CO)[C@@H](O)[C@H](O)[C@H]2N)[C@H](O)[C@@H]1O	10%	21400 µM	31 µM	790 µM (≈ 359 µg/mL)	0.46 µM	10%	10%	10%	10%	100 µM (≈ 45.4 µg/mL)	10%	–	Ratio [4]: 10; Ratio [7]: 10
N[C@H]1[C@@H](O[C@H]2[C@H](O)[C@@H](O)[C@H](N)C[C@@H]2N)O[C@H](CO)[C@@H](O)[C@@H]1O	–	–	–	–	–	–	–	–	–	–	–	Active	Activity (Ribosome [11]): Active
GENTAMICIN [listing 1 of 2 here]	–	–	62 µM	–	0.028 µM	–	–	–	–	–	–	–	CC50 (HEK293 [13]): 2500 µM; CC50 ([14]; hdf, 72 h, read-out: LC50 (the source's name)): 3800 µM
GENTAMICIN [listing 2 of 2 here]	–	–	–	6 µM	–	–	–	–	–	< 0.75 µM	–	–	–
NCC[C@H](O)C(=O)N[C@@H]1C[C@H](N)[C@@H](O[C@H]2O[C@H](CO)[C@@H](O)[C@H](O)[C@H]2N)[C@H](O)[C@H]1O	–	–	–	–	–	–	–	–	–	–	–	Active	Activity (Ribosome [11]): Active
C[C@H](O)[C@H]1O[C@H](O[C@H]2[C@H](O)[C@@H](O)[C@H](N)C[C@@H]2N)[C@H](N)[C@@H](O)[C@@H]1O	–	–	–	–	–	–	–	–	–	–	–	Active	Activity (Ribosome [11]): Active
NCC[C@H](O)C(=O)N[C@@H]1C[C@H](N)[C@@H](O[C@H]2O[C@H](CO)[C@@H](O)[C@H](O)[C@H]2N)[C@H](O[C@@H]2O[C@H](CN)[C@@H](O)[C@H]2O)[C@H]1O	10%	6100 µM	24 µM	588 µM (≈ 327 µg/mL)	0.16 µM	10%	10%	10%	10%	70 µM (≈ 38.9 µg/mL)	10%	–	inhibition (Ribosome [15]): Active; Ratio [4]: 10; Ratio [7]: 10; inhibition (Ribosome [16]): Active; inhibition (Ribosome [17]): Active
C[C@H](O)[C@H]1O[C@H](O[C@H]2[C@H](O)[C@@H](O)[C@H](NC(=O)[C@@H](O)CCN)C[C@@H]2N)[C@H](N)[C@@H](O)[C@@H]1O	–	–	–	–	–	–	–	–	–	–	–	Active	–
CN[C@@H]1[C@@H](O)[C@@H](O[C@@H]2[C@@H](O)[C@H](O[C@H]3O[C@H]([C@@H](C)O)[C@@H](O)[C@H](O)[C@H]3N)[C@@H](N)C[C@H]2N)OC[C@]1(C)O [GENETICIN]	–	1300 µM	–	9 µM (≈ 4.47 µg/mL)	0.0089 µM	–	–	–	–	< 1.25 µM	–	–	CC50 at 72 h ([14]; HDF cells, read-out: LC50): 2000 µM
C[C@H](O)[C@H]1O[C@H](O[C@H]2[C@H](O[C@@H]3O[C@H](CN)[C@@H](O)[C@H]3O)[C@@H](O)[C@H](N)C[C@@H]2N)[C@H](N)[C@@H](O)[C@@H]1O	10%	25800 µM	–	–	1.13 µM	10%	10%	10%	10%	42 µM (≈ 19.7 µg/mL)	10%	–	–
C[C@H](O)[C@H]1O[C@H](O[C@H]2[C@H](O[C@@H]3O[C@H](CN)[C@@H](O)[C@H]3O)[C@@H](O)[C@H](NC(=O)[C@@H](O)CCN)C[C@@H]2N)[C@H](N)[C@@H](O)[C@@H]1O	50%	7000 µM	2.8 µM	556 µM (≈ 317 µg/mL)	0.98 µM	50%	50%	50%	50%	70 µM (≈ 39.9 µg/mL)	50%	–	Ratio (HEK293 [18]): 2.8; inhibition (Ribosome [15]): Active; selectivity ratio [19]: 5; inhibition (Ribosome [16]): Active; inhibition (Ribosome [17]): Active; Ratio (HEK293 [20]): 2
